sdo1 growth: restores growth of sdo1-depleted yeast; S. cerevisiae sdo1-depleted JHY4D growth rescue, OD600 30 h; hits give high values; pdr5 snq2 efflux-pump mutant strain; z-score at 10 µM; 140,000 compounds, 0.21% hits;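 active = z-score above 3 at both the 24 hr and the 30 hr optical density reads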;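 note: z-score against mean and SD of all compound wells on the same plate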
RAM inhibit: yeast RAM network inhibition | S. cerevisiae dse1pr::URA3 reporter, 5-FOA growth OD615, 2 d; analog-sensitive cbk1-as2 kinase mutant strain | inhibition, % at 50 µM | 190,000 compounds, 1.8% hits | AID 868;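 active = inhibition above a set limit, 3 SD over mean compound inhibition, cut at about 8.4% in these data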;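 note: 0% = DMSO-only wells with no growth and 100% = 10 µM 1-NA-PP1 full growth; inhibition rescues growth on 5-FOA so higher OD means more RAM inhibition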
BB579 growth dn: chemicals that inhibit yeast BB579 growth in restrictive medium (lifespan-shortening candidates); S. cerevisiae BB579 growth, OD615, 48 h; inhibition, % at 10 µM; 140,000 compounds, 0.51% hits; AID 804;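 active = inhibition above a set limit, 3 SD over the mean compound inhibition, cut at about 44% in these data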
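controls = amphotericin B 10 µg/mL, positive | assay system = DeaD yeast strain BB579 | schedule = 48 h compound exposure at 30 °C after 4 h preincubation | detection = OD615 turbidity measurement | medium = restrictive CSMM-D medium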
Measles CPE: protection of cells from measles virus; Measles virus-infected cells, CPE protection, absorbance; protection (pct of control), % at 4 µM; 140,000 compounds, 1.5% hits; in the data active = protection mostly above about 24%, no sharp cut-off; inactive = mostly below about 26%
Yeast lifespan up: yeast lifespan extension; inhibition of the nicotinamide effect, % at 10 µM; 130,000 compounds, 0.68% hits; S. cerevisiae growth with nicotinamide, OD615; deaD strain in restrictive glucose medium;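 active = inhibition above a set limit, placed 3 SD over the median of all compounds, cut at about 26% in these data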;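 note: 0% = nicotinamide-treated wells and 100% = cells grown without nicotinamide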
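assay system = DeaD-strain S. cerevisiae | measured by = absorbance at 615 nm | probe or stimulus = nicotinamide 1.5 mM | buffer or medium = CSMM-D glucose medium, restrictive | times = 48 h at 30 °C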
RAM efflux-def: RAM network inhibitors in efflux-deficient yeast | shares compounds with RAM inhibit | S. cerevisiae efflux-deficient reporter strain, 5-FOA growth OD615, 2 days | max inhibition, % | 1,200 tested, under 10 active; call rule not given here;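 note: plate controls were vehicle for no effect and reference inhibitor for full effect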
* = called active by the depositor; . = not tested or not shown. Rows were chosen to be rich in hits. Some 3.8% of all compounds tested hit in one or more screens of this group.

SMILES	sdo1 growth	RAM inhibit	BB579 growth dn	Measles CPE	Yeast lifespan up	RAM efflux-def
CCOC(=O)c1cc2sc(C)cc2n1CC(=O)NCCc1ccccc1	-1	6	-76	14	-1	.
Cn1c(=O)c2c(nc(NC3CCCCC3)n2CC(O)COc2ccccc2)n(C)c1=O (stereo not given)	-0.9	0	-33	5	-5	.
COc1cc(NC(=O)COC(=O)/C=C/c2c(C)nn(-c3ccc(F)cc3)c2Cl)cc(OC)c1	-0.22	3	-12	10	3	.
Cc1nn(C)c(C)c1CN(Cc1nc(CCC(C)C)no1)C(C)C	.	0	.	.	.	.
CCOC(=O)c1cc(C(C)=O)n2ccccc12	0.31	2	-12	0	-29	.
COc1ccc(C(=O)NCC(=O)NCC(=O)OCC(=O)C(C)(C)C)cc1	1.1	0	-53	8	4	.
CCOC(=O)c1c(NC(=S)Nc2ccc(OC)cc2)sc2c1CCCCC2	-0.46	15*	-57	15	-3	2
Cc1ccccc1NC(=O)CCCSc1nc2ccccc2s1	-0.63	18*	-22	4	-2	2
Cc1ccccc1OCCNC(=O)c1ccccc1Sc1ccccc1C#N	-0.71	14*	0	7	-13	2
O=C1ON=C(c2cccc([N+](=O)[O-])c2)/C1=C/c1ccc(O)cc1	.	-1	.	.	.	.
CCCCCCN(C(=O)CCCCCN1C(=O)NC(c2ccc(-c3ccccc3)cc2)C(C(=O)OCc2ccccc2)=C1C)C(C)C(=O)NCCCC (stereo not given)	1.3	28*	-26	3	19	6
COc1cccc(NC(=O)[C@@H]2CCCN2C(=O)C2CCN(S(=O)(=O)c3ccc(C)cc3)CC2)c1	-0.17	0	-13	7	-13	.
CCOC(=O)C1CN(S(=O)(=O)c2cccc(C(F)(F)F)c2)c2cc(CC(=O)OC)ccc2O1 (stereo not given)	-0.27	16*	-34	22	-5	2
Cc1ccc(N2N=C(c3ccc(F)cc3)CC2c2ccco2)cc1 (stereo not given)	.	12*	.	.	.	4
COC(=O)CN(c1ccc(F)cc1)S(=O)(=O)c1ccccc1	0.47	-1	-5	8	-6	.
CC(C)OC(=O)c1ccc(COC(=O)c2cccc(-c3nnc(-c4ccccc4)o3)c2)cc1	-1.2	13*	-23	30	6	2
O=C(Nc1ccccc1SCC1CSc2nc3ccccc3c(=O)n21)c1ccccc1Cl (stereo not given)	0.04	1	4	4	-4	.
Cc1cc(C)c2nc(-c3ccccn3)cc(C(=O)NCc3ccc(S(N)(=O)=O)cc3)c2c1	.	0	.	.	.	.
CCOc1c(Br)cc(/C=C2/SC(=O)N(CC(=O)N3CCCC3)C2=O)cc1OC	1.4	1	0	3	-10	.
COc1ccnc(Oc2ccc(F)cc2)c1C(=O)N/C=N/OCc1ccc(F)cc1Cl	-0.1	3	-9	15	-19	.
Cc1cccc(CSc2nc3sc(C)c(C)c3c(=O)n2Cc2ccco2)c1	0.11	22*	-17	2	4	5
O=c1c2ccccc2c(-c2ccccc2)nn1Cc1ccc(Cl)cc1	-1.1	14*	-34	3	-17	2
COc1cccc(CSc2nc3ccccc3cc2C=O)c1	-1.8	12*	-54	13	84*	6
Cc1[nH]c2ccccc2c1/C=C/c1nc2ccccc2c(=O)n1-c1ccc([N+](=O)[O-])cc1	-0.56	11*	-7	3	4	4
Cc1ccccc1OCc1nc(-c2ccc(NC(=O)c3cccs3)cc2)no1	2	3	-42	5	-4	.
SMILES	sdo1 growth	RAM inhibit	BB579 growth dn	Measles CPE	Yeast lifespan up	RAM efflux-def
COC(=O)c1sc(=S)sc1C(=O)OC	0.64	-1	3	5	26	.
Cc1cccc(NC(=O)C2CCCN2C(=O)Oc2ccccc2)c1C (stereo not given)	0.14	12*	-3	12	.	1
Cc1nnc(SCC(=O)NCc2ccc3c(c2)OCO3)[nH]c1=O	0.36	0	-23	6	1	.
COc1cccc(-c2ccc(C#N)c(OC(=O)c3c(Cl)cccc3Cl)n2)c1	-0.58	12*	-49	6	9	1
O=C(O)COc1ccc(/C=N/n2c(COc3ccccc3)nc3ccccc3c2=O)cc1	1.1	13*	5	5	1	3
CC(=O)N(C(C)=O)N1C(=O)c2cccc3c(N4CCOCC4)ccc(c23)C1=O	.	3	.	.	.	.
CCCN(CC1CC1)C(=O)COC(=O)c1ccc(CNS(=O)(=O)c2ccc(F)c(Cl)c2)cc1	0.08	12*	-11	22	3	1
Cc1cc(C)n(-c2ccc(C(=O)Oc3ccc4c(c3)OCO4)cc2)n1	0.05	13*	-47	9	-7	3
CCCCC(=O)Nc1cccc(NC(=S)NC(=O)COc2ccccc2Cl)c1	0.52	12*	-17	3	1	2
Cc1ccc(S(=O)(=O)N2c3cc(C)ccc3OCC2C(C)(C)C)cc1 (stereo not given)	-1.1	13*	-24	0	-1	4
CCOc1ccc(C(=O)Nc2ccc3c(c2)OCCO3)cc1[N+](=O)[O-]	.	1	.	.	.	.
CN(C)S(=O)(=O)c1ccc2[nH]cc(/C=C/c3nc4ccccc4c(=O)n3-c3ccccc3)c2c1	-0.28	13*	-34	10	-3	6
N/C(=N\OC(=O)/C=C/c1ccccc1Cl)c1ccncc1	.	0	.	.	.	.
Cc1ccc(NC(=O)NC(=O)CSc2nnc(-c3ccc(Cl)cc3Cl)n2N)c(C)c1	0.39	4	-20	15	-3	.
C=CCn1c(=O)c(C(=O)Nc2ccccc2C(=O)OCC)c(O)c2ccccc21	-1.9	14*	-54	4	12	2
CC(NC(=O)c1ccco1)c1ccc2c(c1)OCCO2 (stereo not given)	-0.31	2	-7	25	-5	.
COc1ccc(-c2nnc(SC(C)C(=O)Nc3cccc(Cl)c3)o2)cc1 (stereo not given)	-0.38	15*	-41	8	-8	2
CCOCCCNC(=S)N1CCCN(c2nc3c(C)c(C)ccc3cc2C#N)CC1	.	22*	.	.	.	7
CC(C)CC1=NN2C(=N)/C(=C\c3coc4ccccc4c3=O)C(=O)N=C2S1	.	14*	.	.	.	2
Oc1ccc(CCC2CCCCN2Cc2nc(C3CC3)no2)cc1 (stereo not given)	.	1	.	.	.	.
COc1ccc(C(=O)n2nnc3ccccc32)cc1OC	0.04	1	-57	6	23	.
Clc1ccc(-c2csc(Nc3ccccc3)[n+]2Cc2ccco2)c(Cl)c1	.	14*	.	.	.	2
N=c1n(CCN2CCCC2)c2ccccc2n1CC(O)c1ccc(Cl)c(Cl)c1 (stereo not given)	.	2	.	.	.	.
CCC(c1nnnn1C(C)C)N1CCN(C2CCCC2)CC1 (stereo not given)	0.09	0	-23	10	7	.
COc1cccc(/C=C/C(=O)OCC(=O)Nc2cccc(S(=O)(=O)N(C)C)c2)c1	.	8	.	.	.	.
CCCCc1ccc(-c2csc(/C(C#N)=C/c3ccc(C)o3)n2)cc1	0.15	13*	-21	1	5	8
